An excerpt weighted towards active compounds, which were near 2.6% of everything screened.
SENP8 block-1: SENP8 protease inhibition | AID 2540 | inhibition, % at 10 µM | actives 1.2% (n = 330,000) | purified SENP8, Z-RLRGG-aminoluciferin cleavage, luminescence | Q96LD8; in the data active = inhibition above about 50%
Platelet DG rel: platelet dense granule release activity; human platelet-rich plasma, SFLLRN dense granule ATP release, luminescence; inhibition, %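 (compounds screened at 7.5 µM in platelet-rich plasma)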; actives 0.22% (n = 300,000); AID 1663;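 active = mean replicate score, as percent of positive control, at or above 50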
SENP1 FRET inh: SENP1 (human) catalytic domain inhibition; Q9P0U3; actives 0.21% (n = 360,000); inhibition, % at 10 µM; recombinant SENP1 catalytic domain, CyPet-SUMO1-YPet FRET cleavage; AID 624204;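 active = inhibition at least 30% at 10 µM, raw YFP signal under a set limit, fluorescence ratio 0.5 to 1.5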
Target sequence (Q9P0U3 419-644 limits assumed): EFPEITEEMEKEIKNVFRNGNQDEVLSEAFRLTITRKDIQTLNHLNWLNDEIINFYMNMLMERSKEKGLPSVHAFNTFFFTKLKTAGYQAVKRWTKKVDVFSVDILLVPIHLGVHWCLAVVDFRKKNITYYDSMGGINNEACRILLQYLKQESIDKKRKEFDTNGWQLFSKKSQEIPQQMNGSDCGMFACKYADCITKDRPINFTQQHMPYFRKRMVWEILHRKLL
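System: Recombinant human SENP1 catalytic domain, His6-tagged | Incubation: Enzyme reaction for 50 min at room temperature, dark | Medium: Tris pH 8 with BME, BSA, NP40 and catalase | Also added: 25 nM SUMO1 FRET substrate | Compound: 10 µM single point, 0.5% DMSO | Measured by: FRET fluorescence in CFP and YFP emission channels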
SENP6 inh: SENP6 protease inhibition | Recombinant SENP6 catalytic domain, aminoluciferin luminescence | actives 1.8% (n = 330,000) | inhibition, % at 10 µM | Q9GZR1;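 active = inhibition above about 50% at the single tested dose, limit read from the data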
SENP8 block-2: inhibitors of human SENP8 protease; actives 0.64% (n = 360,000); inhibition, % at 20 µM; AID 602440; recombinant SENP8, Nedd8 substrate fluorescence; in the data active = inhibition mostly above about 40%, no sharp cut-off; inactive = mostly below about 27%
SENP7 inh: inhibitors of human SENP7 protease; Q9BQF6; recombinant SENP7, Z-RLRGG-aminoluciferin luminescence, 40 min; inhibition, % at 5 µM; actives 1.5% (n = 330,000); AID 434973;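 active = inhibition above about 50% at the single test dose, limit read from the data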
Target sequence (Q9BQF6 706-1050 limits assumed): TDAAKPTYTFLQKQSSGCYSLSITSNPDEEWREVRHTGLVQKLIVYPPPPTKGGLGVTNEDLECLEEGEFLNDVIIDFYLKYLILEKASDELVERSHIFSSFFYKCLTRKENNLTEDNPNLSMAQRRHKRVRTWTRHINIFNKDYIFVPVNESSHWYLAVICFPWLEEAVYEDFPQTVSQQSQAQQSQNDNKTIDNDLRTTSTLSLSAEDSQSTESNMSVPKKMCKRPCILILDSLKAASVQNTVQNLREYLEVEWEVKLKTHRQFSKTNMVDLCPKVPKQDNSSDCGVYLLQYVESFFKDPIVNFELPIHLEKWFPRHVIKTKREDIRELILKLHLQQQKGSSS
Numbers stand for hits; n = inactive; x = no result given.

SMILES | SENP8 block-1 | Platelet DG rel | SENP1 FRET inh | SENP6 inh | SENP8 block-2 | SENP7 inh
COc1ccc2nc(N3C(=O)/C(=C/c4ccc(Cl)cc4)NC3=S)sc2c1 | x | x | 33.1 | x | n | x
O=C(CCc1nnc2ccc(NCc3ccccc3)nn12)NCC1CCN(C2CCCC2)C1 (stereo not drawn) | n | n | n | n | n | n
COc1ccccc1NC(=O)NC1(C(=O)N2CCCCCC2)CCCCC1 | n | 52.6 | n | n | n | n
O=C(O)CCCNc1cc(N2CCN(C(=O)c3ccco3)CC2)c2noc3c2c1C(=O)c1ccccc1-3 | n | n | 83 | n | 77 | n
CCOc1ccc(Nc2nc3ccccc3n2C)cc1 | n | n | n | n | n | n
COc1ccc(C=CC(O)CCN2CCC3CCC(C3)C2)cc1 (stereo not drawn) | x | x | n | x | n | x
Cc1ccc([C@H]2C[C@@H](n3cc(COC(=O)c4ccccc4)nn3)[C@H](O)CN2C(=O)c2cccs2)cc1 | x | x | n | x | n | x
Cn1cccc1/C=C1\SC(=S)N(Nc2ccccc2)C1=O | n | n | n | n | 43 | n
N/C(=N\OC(=O)c1cccc(Br)c1)c1ccccn1 | 86 | n | n | 96 | n | 98
CN(C(=S)NCCN1CCOCC1)C(c1ccccc1)c1ccccc1 | n | n | n | n | n | n
CC(CNC(=O)CCc1nnc(CCC2CCCCC2)o1)c1ccccc1 (stereo not drawn) | n | n | n | n | n | n
O=C(c1[nH]c(C(F)(F)F)nc1-c1ccccc1)N1CCN(c2c(Cl)cncc2Cl)CC1 | x | x | n | x | n | x
CC(C)(C)C(Cn1ccnc1)NC(=O)c1ccc2nc(C3CC3)oc2c1 (stereo not drawn) | n | 58 | n | n | n | n
Cc1ccc(NC(=O)c2nsc(Cl)c2Cl)cc1 | n | n | n | 53.6 | n | 61.8
Cc1cc(C)cc(N=Cc2c(O)c3ccccc3oc2=O)c1 | n | n | n | n | n | n
CCN(CC)CCC(=O)Nc1cccc2c1C(=O)c1ccccc1C2=O | n | n | 61.8 | n | n | n
O=c1c2ccccc2cnn1-c1nc2ccccc2[nH]1 | x | 74 | n | x | n | x
COc1ccccc1NC(=O)Cc1ccsc1 | n | n | n | n | n | n
COc1cc(/C=C/c2nc3ccccc3c(=O)[nH]2)cc(OC)c1OC | n | n | n | n | n | n
O=[N+]([O-])c1cc(-c2cnc3ccccc3n2)ccc1Oc1ccc(Cl)cc1 | n | n | n | n | n | n
CCN(CC)CCNC(=O)c1ccc2c(c1NCCO)C(=O)c1ccccc1C2=O | n | n | n | n | 88.2 | n
COc1ccc(C=NNc2ccc(S(=O)(=O)Nc3ccccc3C(=O)O)cc2[N+](=O)[O-])c(OC)c1 | n | x | n | n | 44 | n
O=C(COc1ccccc1F)N/N=C1\CCCc2ccccc21 | n | n | n | 56.8 | n | n
O=C(CC[C@H]1O[C@@H](n2ccc(=O)[nH]c2=O)[C@H](O)[C@@H]1O)N[C@H](Cc1ccccc1)C(=O)NCc1ccc2c(c1)OCO2 | x | x | n | x | n | x
O=[N+]([O-])c1cc(N=Nc2ccc3ccccc3c2)ccc1O | x | 54.5 | n | x | n | x
SMILES | SENP8 block-1 | Platelet DG rel | SENP1 FRET inh | SENP6 inh | SENP8 block-2 | SENP7 inh
COC(=O)c1ccc(CNC(=O)CSC(C)C(=O)Nc2cc(C)on2)cc1 (stereo not drawn) | n | x | n | n | n | n
Nc1cccc(C(=O)OCC(=O)c2ccccc2)c1 | 54.6 | n | n | 67.6 | n | 70.2
COc1ccccc1N1CCN(C(c2ccc(N(C)C)cc2)c2nnnn2CCc2ccccc2)CC1 (stereo not drawn) | n | n | n | n | 47 | n
CCCOc1ccc(/C=C2\SC(=S)N(CC3CCCO3)C2=O)cc1 (stereo not drawn) | n | n | n | n | 48.9 | n
C/C(=N\Nc1ccc(C(=O)c2c(C)cc3ccccn23)cc1[N+](=O)[O-])c1ccc(O)cc1 | n | n | n | n | 62.4 | n
CCOC(=O)N1CCN(CC(=O)N2c3ccccc3Sc3ccccc32)CC1 | n | n | n | n | n | n
CN(CC(=O)Nc1ccccc1C(F)(F)F)C(=O)c1ccc(N2C(=O)CCC2=O)cc1 | n | n | n | n | n | n
c1ccc(NC2=NCCN2CC2CCCCC2)cc1 | n | x | n | n | n | n
Oc1ccc(N=Nc2ccc3c(c2)OCCO3)c(O)c1 | 95.4 | n | n | 94.6 | 44.7 | 91.2
COc1ccccc1-n1cc(-c2ccc(Cl)cc2)[nH]c1=O | n | 105 | n | n | n | n
Cc1c(C(=O)N2CCCC2)sc(NC(=O)c2ccc(Cl)cc2)c1C#N | n | 58 | n | n | n | n
O=C(/C=C/c1cccc(OCc2ccccc2)c1)c1cccnc1 | n | n | n | n | n | n
COc1cc(S(=O)(=O)Nc2c(C)nn(C)c2C)ccc1NC(C)=O | n | n | n | n | n | n
COc1cccc(/C=C2\SC(=S)N(CCCC(=O)N3CCCCC3)C2=O)c1 | n | n | n | n | 26 | n
CN1C(=O)/C(=C/c2cn(CC(=O)N3CCCCC3)c3ccccc23)c2ccccc21 | n | 54.5 | x | n | x | n
Cc1ccc(-n2nnnc2SCC(=O)N2CCc3ccccc3C2)c(C)c1 | n | n | n | n | n | n
O=C(c1cc2c(s1)CCCC2)n1cccn1 | n | n | n | 58 | n | 64
CCCCCCCCC[n+]1cccc2c3ccccc3ccc21 | n | 87 | n | n | n | n
CCOC1OC2C(CO)OC(n3cnc4c(N)ncnc43)C2O1 (stereo not drawn) | n | 73.8 | n | n | n | n
CCc1nnc(NC(=O)CSc2nnc(Cc3cccn3C)n2CCOC)s1 | n | 52 | n | n | n | n
CC(C)c1ccc2nc(N)sc2c1 | n | n | n | n | n | n
CSc1nc2sc(-c3ccccc3)cc2c(=O)n1N | 94 | 115 | n | 95 | n | 98
CCOC(=O)N1CCN(CC(=O)N2CCC(C(N)=O)CC2)CC1 | n | 59 | n | n | n | n
Cc1ccc(C)c2[nH]c(=O)c(CCNC(=O)c3ccco3)cc12 | n | n | n | n | n | n
Nc1cccc(C(=O)OCC(=O)Nc2cccc3c2C(=O)c2ccccc2C3=O)c1 | n | n | 32.6 | n | n | n
SMILES | SENP8 block-1 | Platelet DG rel | SENP1 FRET inh | SENP6 inh | SENP8 block-2 | SENP7 inh
O=C(N/N=C/c1cccnc1)C(O)c1ccccc1 (stereo not drawn) | n | n | n | n | n | n
CC(=O)Oc1ccc(-c2cc3ccccc3oc2=O)cc1 | n | n | n | n | n | n
CCOC(=O)C1CCN(C=Nc2cc(C)on2)CC1 | n | 57 | n | n | n | n
CN(C)S(=O)(=O)c1ccc(NCC2COc3ccccc3O2)c([N+](=O)[O-])c1 (stereo not drawn) | n | n | n | n | n | n
Cc1ccc(-n2nnnc2SCC(=O)N2CCc3ccccc3C2)cc1 | n | n | n | n | 41.2 | n
Cc1cc(C=O)c(C)n1-c1ccc(Oc2ccc([N+](=O)[O-])cn2)cc1 | n | n | n | n | n | n
Cc1cc2ccccn2c1C(=O)c1ccc(Cl)cc1 | n | n | n | n | n | n
CCn1cc(Br)c(C(=O)Nc2ccc(C(=O)OC(C)C)cc2)n1 | n | n | n | n | n | n
O=C(c1cc(-c2ccccc2)on1)N(Cc1cccnc1)C(c1ccccn1)c1nc2ccccc2[nH]1 (stereo not drawn) | x | x | n | x | n | x
